Here are results for 1 compound from ChEMBL document CHEMBL4765336, “Discovery of coumarin derivatives as potent and selective cyclin-dependent kinase 9 (CDK9) inhibitors with high antitumour activity” (Eur J Med Chem, 2020).

Data set [1] has as its target Glycogen synthase kinase-3 (Homo sapiens) (UniProt P49840+P49841). Description: Inhibition of GSK3alpha/beta (unknown origin) assessed as enzyme activity at 1 uM preincubated for 20 mins followed by ATP addition and measured after 120 mins in presence of [33P-gamma] ATP by hotspot kinase assay relative to control. Conditions: time 140.0 min. Type of data set: protein assay. Further details: scale not given: the % may be the effect or the level left. The gist of the method:
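Radiometric filter-binding kinase assay, buffer pH 7.5 with 10 mM MgCl2 and 1% DMSO. Compound tested at a single 1.0 μM, preincubated 20 min at 25 °C. Reaction started with ATP/[γ-33P]ATP at 10 μM final, run 120 min at 25 °C. Remaining % enzyme activity reported, n=2.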

Data set [2] is described as follows: Volume of distribution at steady state in ICR mouse at 2 mg/kg, iv measured up to 24 hrs by LC-MS/MS analysis. The data set is classed as ADME, organism-based. Conditions: in vivo, read-out: Vdss. The gist of the method:
(§1)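 Male ICR mice (25.1–28.8 g, n=9), fasted 12 h, given a single i.v. dose of 2.0 mg/kg at 0.4 mg/mL in DMSO/PEG200/saline (1:1:3). Blood sampled at 0, 0.083, 0.25, 0.5, 1, 2, 4, 8, 24 h. Plasma ACN-precipitated and quantified by LC-MS/MS. Parameters derived from composite mean plasma concentration-time data.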

Data set [3] concerns NCI-H460. Description: Antiproliferative activity against human NCI-H460 cells assessed as inhibition of cell growth incubated for 72 hrs by Celltiter-Glo luminescent assay. Type of data set: functional, cell-based. Conditions: NCI-H460, 72 h. The gist of the method:
(§2)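 Cells seeded in growth medium and held overnight at 37 °C; medium-only wells served as background. DMSO stocks were diluted in medium to 3× final and added; cells incubated 72 h at 37 °C, 5% CO2. Viability read by CellTiter-Glo luminescence after 60 min at room temperature. IC50 from curve fit, mean of duplicate.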

Data set [4] concerns MV4-11. Description: Antitumor activity against human MV4-11 cells xenografted in Balb/c nude mouse assessed as tumor growth inhibition at 40 mg/kg, iv administered once daily for 21 days and measured twice a week by vernier caliper method relative to control. The data set is classed as functional. The conditions noted are these: MV4-11, iv, 504 h, time 21 day, read-out: TGI.

In data set [5] the target is Cyclin-C/Cyclin-dependent kinase 19 (Homo sapiens, UniProt Q9BWU1). Put plainly: Inhibition of CDK19/Cyclin C (unknown origin) preincubated for 20 mins followed by ATP addition and measured after 120 mins in presence of [33P-gamma] ATP by hotspot kinase assay. The data set is classed as protein-complex assay. The gist of the method: (§3)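 Radiometric filter-binding assay: kinase and substrate in 20 mM Hepes pH 7.5, 10 mM MgCl2, 1 mM EGTA, 0.02% Brij35, 0.02 mg/mL BSA, 0.1 mM Na3VO4, 2 mM DTT, 1% DMSO. Compound (top 1/10/27 μM, 3-fold serial dilutions) preincubated 20 min at 25 °C. ATP plus [γ-33P]ATP added to 10 μM final, reacted 120 min at 25 °C. IC50 from curve fit, duplicate mean.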

A short description of data set [6]: AUC (0 to infinity) in ICR mouse at 2 mg/kg, iv measured up to 24 hrs by LC-MS/MS analysis. Type of data set: ADME, organism-based. Also on record: route intravenous, dose 2 mg/kg, time <=24. The conditions noted are these: in vivo.
Data set [7] relates to MV4-11. Description: Antitumor activity against human MV4-11 cells xenografted in Balb/c nude mouse assessed as reduction in tumor volume at 40 mg/kg, iv administered once daily for 21 days (reference value: 1.00 g). Type of data set: functional. The conditions noted are these: time 21 day.
Data set [8] has as its target Cyclin-dependent kinase 1/cyclin B1 (Homo sapiens, UniProt P06493). Description: Inhibition of CDK1/Cyclin B (unknown origin) preincubated for 20 mins followed by ATP addition and measured after 120 mins in presence of [33P-gamma] ATP by hotspot kinase assay. Type of data set: protein-complex assay. The gist of the method: as §3
The target in data set [9] is CDK2/Cyclin A2 (Homo sapiens, UniProt P24941). Put plainly: Inhibition of CDK2/Cyclin A (unknown origin) preincubated for 20 mins followed by ATP addition and measured after 120 mins in presence of [33P-gamma] ATP by hotspot kinase assay. The data set is classed as protein-complex assay. The gist of the method: as §3
For data set [10], the target named is Cyclin-dependent kinase 7/ cyclin H (Homo sapiens, UniProt P50613). Description: Inhibition of CDK7/Cyclin H (unknown origin) preincubated for 20 mins followed by ATP addition and measured after 120 mins in presence of [33P-gamma] ATP by hotspot kinase assay. The data set is classed as protein-complex assay. The essentials: as §3
Data set [11] deals with PANC-1. Put plainly: Antiproliferative activity against human PANC-1 cells assessed as inhibition of cell growth incubated for 72 hrs by Celltiter-Glo luminescent assay. The data set is classed as functional, cell-based. The conditions noted are these: PANC-1, 72 h. The essentials:
as §2

The nature of data set [12]: Metabolic stability in human liver microsomes assessed as intrinsic clearance at 1 uM incubated up to 60 mins in presence of NADPH by LC-MS/MS analysis. Type of data set: ADME, Microsome. The conditions noted are these: read-out: CLH. The essentials:
(§4)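 Liver microsomes (0.5 mg/mL) incubated at 37 °C with compound at 1.0 μM final, 3 mM MgCl2 and 1 mM NADPH in 100 mM PBS pH 7.4. Samples taken at 0, 5, 15, 30, 60 min; remaining parent measured by LC-MS/MS. k = −slope, T1/2 = 0.693/k, CLint = k/microsomal protein concentration. Midazolam served as control.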

Data set [13] is described as follows: Initial plasma concentration in ICR mouse at 2 mg/kg, iv measured up to 24 hrs by LC-MS/MS analysis. Type of data set: ADME, organism-based. The essentials:
as §1

Data set [14] in a line: Metabolic stability in human liver microsomes assessed as half life at 1 uM incubated up to 60 mins in presence of NADPH by LC-MS/MS analysis. Type of data set: ADME, Microsome. The essentials:
as §4

A short description of data set [15]: Metabolic stability in monkey liver microsomes assessed as half life at 1 uM incubated up to 60 mins in presence of NADPH by LC-MS/MS analysis. The data set is classed as ADME, Macaca mulatta, Microsome. Conditions: rhesus monkey. The gist of the method:
as §4

Data set [16] concerns HCT-116. Description: Antiproliferative activity against human HCT-116 cells assessed as inhibition of cell growth incubated for 72 hrs by Celltiter-Glo luminescent assay. Type of data set: functional, cell-based. Conditions: HCT-116, 72 h. The essentials:
as §2

Data set [17] in a line: Toxicity in BALB/c nude mouse xenografted with human MV4-11 cells assessed as body weight loss at 40 mg/kg, iv administered once daily for 21 days and measured 2 or 3 times per week. Type of data set: organism-based. The conditions noted are these: in vivo, 504 h, time 21 day. The gist of the method: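 Female BALB/c nude mice, six weeks old, with subcutaneous right-flank MV4-11 xenografts (5 million cells in PBS mixed 1:1 with Matrigel). Daily intravenous dosing started at tumour size 150–200 mm³, 6 mice per group, for 21 consecutive days. Vehicle was dimethylacetamide 20%/polyoxyethylated castor oil 40%/anhydrous ethanol 40%. Body weight was recorded two or three times weekly, and mortality was monitored throughout treatment.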

The nature of data set [18]: Metabolic stability in monkey liver microsomes assessed as intrinsic clearance at 1 uM incubated up to 60 mins in presence of NADPH by LC-MS/MS analysis. The data set is classed as ADME, Macaca mulatta, Microsome. The conditions noted are these: rhesus monkey, read-out: CLH. The essentials: as §4
The target in data set [19] is Cyclin-dependent kinase 4/cyclin D1 (Homo sapiens, UniProt P11802). Put plainly: Inhibition of CDK4/Cyclin D1 (unknown origin) preincubated for 20 mins followed by ATP addition and measured after 120 mins in presence of [33P-gamma] ATP by hotspot kinase assay. The data set is classed as protein-complex assay. The gist of the method:
as §3

For data set [20], the system named is SW-620. Put plainly: Antiproliferative activity against human SW-620 cells assessed as inhibition of cell growth incubated for 72 hrs by Celltiter-Glo luminescent assay. Type of data set: functional, cell-based. Conditions: SW-620, 72 h. The gist of the method:
as §2

For data set [21], the target named is CDK6/cyclin D3 (Homo sapiens, UniProt Q00534). Description: Inhibition of CDK6/Cyclin D3 (unknown origin) preincubated for 20 mins followed by ATP addition and measured after 120 mins in presence of [33P-gamma] ATP by hotspot kinase assay. The data set is classed as protein-complex assay. The gist of the method: as §3
Sequence of CDK6/cyclin D3 (P30281 whole entry): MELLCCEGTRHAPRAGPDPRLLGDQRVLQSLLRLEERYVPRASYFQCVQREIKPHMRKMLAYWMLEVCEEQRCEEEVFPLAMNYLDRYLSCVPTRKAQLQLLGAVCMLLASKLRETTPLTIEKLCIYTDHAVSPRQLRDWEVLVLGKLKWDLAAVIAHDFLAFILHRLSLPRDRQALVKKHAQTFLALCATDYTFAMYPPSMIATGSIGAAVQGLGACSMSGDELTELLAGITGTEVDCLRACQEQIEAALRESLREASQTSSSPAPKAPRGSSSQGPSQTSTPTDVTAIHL
Sequence of CDK6/cyclin D3 (Q00534 whole entry): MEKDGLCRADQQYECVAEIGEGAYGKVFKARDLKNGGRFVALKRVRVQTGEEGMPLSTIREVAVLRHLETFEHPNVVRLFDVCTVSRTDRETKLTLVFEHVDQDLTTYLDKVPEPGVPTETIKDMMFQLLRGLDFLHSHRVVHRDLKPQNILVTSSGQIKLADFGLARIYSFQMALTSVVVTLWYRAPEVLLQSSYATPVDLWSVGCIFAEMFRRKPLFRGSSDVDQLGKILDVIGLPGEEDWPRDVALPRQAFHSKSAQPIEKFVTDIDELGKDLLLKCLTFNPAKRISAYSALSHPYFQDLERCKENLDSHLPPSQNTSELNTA

Sequence of Cyclin-dependent kinase 1/cyclin B1 (P06493 whole entry): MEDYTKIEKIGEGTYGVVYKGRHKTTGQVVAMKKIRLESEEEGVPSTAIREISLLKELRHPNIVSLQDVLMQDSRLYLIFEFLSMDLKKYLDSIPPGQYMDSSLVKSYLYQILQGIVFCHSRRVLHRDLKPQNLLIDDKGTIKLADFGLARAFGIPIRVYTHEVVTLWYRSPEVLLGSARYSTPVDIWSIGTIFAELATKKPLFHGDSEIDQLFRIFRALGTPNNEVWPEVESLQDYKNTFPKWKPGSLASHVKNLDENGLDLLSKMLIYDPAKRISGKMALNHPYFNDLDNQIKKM
Sequence of Cyclin-dependent kinase 1/cyclin B1 (P14635 whole entry, further chain): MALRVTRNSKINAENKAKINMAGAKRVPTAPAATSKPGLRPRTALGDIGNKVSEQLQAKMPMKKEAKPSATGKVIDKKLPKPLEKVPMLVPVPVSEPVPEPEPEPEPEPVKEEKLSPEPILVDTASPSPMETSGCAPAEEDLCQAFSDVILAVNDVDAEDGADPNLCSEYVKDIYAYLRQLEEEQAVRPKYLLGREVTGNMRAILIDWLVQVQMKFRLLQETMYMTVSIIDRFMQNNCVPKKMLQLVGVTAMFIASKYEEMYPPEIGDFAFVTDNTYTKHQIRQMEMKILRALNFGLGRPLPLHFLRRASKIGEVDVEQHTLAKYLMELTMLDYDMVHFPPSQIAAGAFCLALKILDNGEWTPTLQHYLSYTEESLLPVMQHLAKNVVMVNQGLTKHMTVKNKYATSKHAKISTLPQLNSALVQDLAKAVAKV
Sequence of Cyclin-C/Cyclin-dependent kinase 19 (Q9BWU1 whole entry): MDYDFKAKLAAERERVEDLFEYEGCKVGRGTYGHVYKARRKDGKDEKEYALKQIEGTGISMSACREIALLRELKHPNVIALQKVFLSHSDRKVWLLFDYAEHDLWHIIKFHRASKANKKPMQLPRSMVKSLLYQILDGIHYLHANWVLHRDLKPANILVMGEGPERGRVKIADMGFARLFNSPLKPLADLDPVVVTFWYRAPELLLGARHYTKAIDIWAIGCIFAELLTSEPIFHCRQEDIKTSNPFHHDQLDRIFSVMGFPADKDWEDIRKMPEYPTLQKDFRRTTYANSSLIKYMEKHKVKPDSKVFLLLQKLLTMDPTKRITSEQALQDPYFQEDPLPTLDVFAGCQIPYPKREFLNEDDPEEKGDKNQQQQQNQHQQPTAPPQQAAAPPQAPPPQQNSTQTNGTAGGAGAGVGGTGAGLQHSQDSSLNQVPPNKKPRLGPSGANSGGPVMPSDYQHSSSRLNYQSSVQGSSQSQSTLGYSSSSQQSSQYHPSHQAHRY
Sequence of Cyclin-C/Cyclin-dependent kinase 19 (P24863 whole entry, further chain): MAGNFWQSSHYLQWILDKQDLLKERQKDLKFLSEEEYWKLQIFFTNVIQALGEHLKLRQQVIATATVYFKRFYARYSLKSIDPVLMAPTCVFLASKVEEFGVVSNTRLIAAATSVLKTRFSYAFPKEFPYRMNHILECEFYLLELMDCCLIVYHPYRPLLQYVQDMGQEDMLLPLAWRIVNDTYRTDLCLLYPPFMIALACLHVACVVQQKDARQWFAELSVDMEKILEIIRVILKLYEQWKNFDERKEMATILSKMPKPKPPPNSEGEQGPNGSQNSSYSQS
Sequence of Cyclin-dependent kinase 7/ cyclin H (P51946 whole entry): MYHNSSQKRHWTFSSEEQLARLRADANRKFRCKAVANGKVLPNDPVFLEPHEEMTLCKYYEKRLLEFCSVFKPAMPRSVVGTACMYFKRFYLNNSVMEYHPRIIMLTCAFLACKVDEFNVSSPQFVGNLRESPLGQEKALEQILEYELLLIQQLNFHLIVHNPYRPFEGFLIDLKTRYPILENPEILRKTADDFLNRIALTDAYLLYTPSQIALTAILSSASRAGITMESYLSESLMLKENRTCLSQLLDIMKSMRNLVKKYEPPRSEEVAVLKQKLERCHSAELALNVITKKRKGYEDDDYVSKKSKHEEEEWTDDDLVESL
Sequence of Cyclin-dependent kinase 7/ cyclin H (P50613 whole entry): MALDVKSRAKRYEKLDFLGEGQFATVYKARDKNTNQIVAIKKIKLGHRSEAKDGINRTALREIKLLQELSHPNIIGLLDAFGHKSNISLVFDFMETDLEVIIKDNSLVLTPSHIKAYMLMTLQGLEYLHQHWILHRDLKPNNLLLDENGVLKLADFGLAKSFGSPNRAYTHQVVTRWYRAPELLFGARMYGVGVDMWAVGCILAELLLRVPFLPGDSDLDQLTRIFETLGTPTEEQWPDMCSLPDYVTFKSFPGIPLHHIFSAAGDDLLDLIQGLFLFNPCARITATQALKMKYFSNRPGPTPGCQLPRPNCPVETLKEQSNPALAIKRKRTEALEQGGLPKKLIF
Sequence of Cyclin-dependent kinase 4/cyclin D1 (P11802 whole entry): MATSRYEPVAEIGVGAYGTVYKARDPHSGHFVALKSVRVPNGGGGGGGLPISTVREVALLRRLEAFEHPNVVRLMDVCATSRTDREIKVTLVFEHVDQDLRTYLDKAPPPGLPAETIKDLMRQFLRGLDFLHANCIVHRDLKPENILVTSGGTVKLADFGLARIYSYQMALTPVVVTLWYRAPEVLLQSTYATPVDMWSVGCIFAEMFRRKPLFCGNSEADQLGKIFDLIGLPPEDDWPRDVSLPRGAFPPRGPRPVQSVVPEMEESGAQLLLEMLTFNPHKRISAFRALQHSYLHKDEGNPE
Sequence of Cyclin-dependent kinase 4/cyclin D1 (P24385 whole entry, further chain): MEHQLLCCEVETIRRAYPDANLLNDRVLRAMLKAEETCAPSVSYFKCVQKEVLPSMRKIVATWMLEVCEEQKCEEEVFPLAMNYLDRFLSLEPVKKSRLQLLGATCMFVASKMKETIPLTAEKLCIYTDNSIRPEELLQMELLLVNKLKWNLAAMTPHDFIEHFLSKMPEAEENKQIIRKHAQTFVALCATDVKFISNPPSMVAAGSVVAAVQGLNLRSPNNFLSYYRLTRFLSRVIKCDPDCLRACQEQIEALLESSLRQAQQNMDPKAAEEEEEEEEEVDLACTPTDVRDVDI
Sequence of Glycogen synthase kinase-3 (Homo sapiens) (P49840 whole entry, looked up): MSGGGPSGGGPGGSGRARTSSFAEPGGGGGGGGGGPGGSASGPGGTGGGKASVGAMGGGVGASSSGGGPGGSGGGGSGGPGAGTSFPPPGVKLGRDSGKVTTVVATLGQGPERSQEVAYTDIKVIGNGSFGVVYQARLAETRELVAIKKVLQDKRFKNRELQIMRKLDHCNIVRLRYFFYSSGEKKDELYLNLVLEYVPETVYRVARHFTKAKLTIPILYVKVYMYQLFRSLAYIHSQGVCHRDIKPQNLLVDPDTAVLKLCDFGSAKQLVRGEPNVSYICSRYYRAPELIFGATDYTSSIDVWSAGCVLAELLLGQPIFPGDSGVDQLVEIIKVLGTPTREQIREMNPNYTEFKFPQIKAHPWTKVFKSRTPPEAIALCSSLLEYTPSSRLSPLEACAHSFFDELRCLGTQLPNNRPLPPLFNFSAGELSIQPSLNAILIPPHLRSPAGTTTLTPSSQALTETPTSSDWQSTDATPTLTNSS
Sequence of Glycogen synthase kinase-3 (Homo sapiens) (P49841 whole entry, looked up): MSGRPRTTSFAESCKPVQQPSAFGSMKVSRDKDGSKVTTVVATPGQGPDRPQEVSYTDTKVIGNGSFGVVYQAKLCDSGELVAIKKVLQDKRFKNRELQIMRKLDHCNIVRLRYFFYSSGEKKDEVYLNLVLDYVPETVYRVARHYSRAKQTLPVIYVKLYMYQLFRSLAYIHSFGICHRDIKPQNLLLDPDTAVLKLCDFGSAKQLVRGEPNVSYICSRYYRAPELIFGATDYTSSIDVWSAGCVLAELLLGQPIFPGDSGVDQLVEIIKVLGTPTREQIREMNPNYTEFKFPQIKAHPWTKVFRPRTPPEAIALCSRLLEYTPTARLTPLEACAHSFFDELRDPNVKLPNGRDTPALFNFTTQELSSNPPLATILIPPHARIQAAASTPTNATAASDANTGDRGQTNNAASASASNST

In the case of `COc1cc(F)ccc1-c1nc(Nc2ccc3c(N4CCOCC4)c(C(C)=O)c(=O)oc3c2)ncc1F`, the values for the Activity in [1], in data set [7] and in data set [17] were less than 10%, 0.18 g and “Non-Toxic”, respectively. Also, in data set [2], the Vd amounted to 0.67 L/kg. The IC50 in data set [3] is 640 nM; in [5], 15500 nM; in data set [8], 1950 nM; in data set [9], 320 nM; in [10], 16600 nM; in data set [11], 300 nM. For the same compound, the IC50 in data set [16] was 280 nM; in [19], 471 nM; in data set [20], 430 nM; in [21], 336 nM. The inhibition in vivo at 40 mg/kg in data set [4] was 100%. Further, the total exposure AUC(0-inf) in data set [6] was 561 ng·h/mL. The microsomal CLint at 1 µM in data set [12] is 38.8 µL/min/mg; in [18], 57.3 µL/min/mg. For the same compound, the C0 at 24 h in data set [13] was found to be 3060 ng/mL. In addition, the results for the half-life at 1 µM in [14] and in data set [15] were 35.7 min and 24.2 min, respectively.
